Bioassay records: PubChem BioAssay, several laboratories
RAM network inh = inhibitors of the yeast RAM network; S. cerevisiae dse1pr::URA3 reporter, 5-FOA growth OD615, 2 d; analog-sensitive cbk1-as2 kinase mutant strain; inhibition, % at 50 µM; 1.8% of 190,000 active; AID 868;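 active = inhibition above a set limit, 3 SD over mean compound inhibition, cut at about 8.4% in these data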;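 also: 0% = DMSO-only wells with no growth and 100% = 10 µM 1-NA-PP1 full growth; inhibition rescues growth on 5-FOA so higher OD means more RAM inhibition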
WT yeast gro inh = growth inhibition of WT yeast, mitochondrial fusion screen; AID 1362; inhibition, % at 10 µM; mitochondrial fusion phenotypic screen, WT strain; 2.1% of 190,000 active; in the data active = inhibition above about 58%; tested in S. cerevisiae
NPY-Y1 PAM-ag = potentiates or activates human NPY-Y1 receptor; activation, % at 3.6 µM; 0.37% of 220,000 active; NPY-Y1 expressing cells, potentiator/agonist activation; in the data active = activation above about 33%, passing the limit was not always enough;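 also: cells stimulated with NPY at EC10 then isoproterenol at EC100; 0% = low agonist plus stimulus and 100% = saturating agonist plus stimulus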
NPY-Y1 antag = antagonists of human neuropeptide Y receptor Y1; inhibition, % at 3.6 µM; HEK293-CNG Y1 cells, membrane potential fluorescence; NPY at EC95, then isoproterenol; 1% of 200,000 active; AID 1040;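 active = inhibition above the campaign mean inhibition of all tested compounds plus 3 SD, cut at about 20% in these data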;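 also: 0% = DMSO wells given NPY plus isoproterenol and 100% = isoproterenol alone without NPY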
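Material: HEK293 cells co-expressing NPY Y1 receptor and cyclic-nucleotide gated channel. Timing: compound incubation 1 h at room temperature, readout 45 min post-stimulation. Signal: fluorescence, membrane potential probe.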
NPY Y2 blocker = antagonists of human neuropeptide Y receptor Y2; P49146; NPY-Y2 expressing cells, antagonist mode; inhibition, % at 2.7 µM; 0.99% of 140,000 active; in the data active = inhibition above about 17%;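 also: 0% = vehicle with agonist challenge and 100% = reference antagonist with challenge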
Target sequence (P49146 whole entry, looked up): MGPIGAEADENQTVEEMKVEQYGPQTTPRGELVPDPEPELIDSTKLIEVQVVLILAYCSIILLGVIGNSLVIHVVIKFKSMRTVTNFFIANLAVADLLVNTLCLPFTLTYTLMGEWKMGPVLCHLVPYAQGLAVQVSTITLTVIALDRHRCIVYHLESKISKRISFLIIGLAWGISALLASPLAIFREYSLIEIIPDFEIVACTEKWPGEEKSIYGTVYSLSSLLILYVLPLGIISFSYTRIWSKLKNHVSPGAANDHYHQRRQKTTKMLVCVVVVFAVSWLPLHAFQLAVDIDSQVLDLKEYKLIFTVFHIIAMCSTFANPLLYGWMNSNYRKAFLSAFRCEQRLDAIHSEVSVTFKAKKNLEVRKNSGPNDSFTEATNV
NPY2 pot ag = potentiates or activates human NPY-Y2 receptor; P49146; cells expressing NPY-Y2, potentiator/agonist read-out; activation, % at 3.6 µM; 0.45% of 220,000 active; in the data active = activation above about 27%;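 also: cells stimulated with NPY near EC25 plus isoproterenol at EC100; 0% = vehicle plus submaximal agonist and 100% = vehicle plus saturating agonist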
Starred values were filed as active, the others as inactive; · = not tested or not shown. Only some compounds are listed: those with a hit (about 4.9% of all), similar ones and a draw of the others.

SMILES | RAM network inh | WT yeast gro inh | NPY-Y1 PAM-ag | NPY-Y1 antag | NPY Y2 blocker | NPY2 pot ag
COC(=O)CSc1nc2cc3c(cc2cc1C)OCO3 | 2 | 70* | -1 | 2 | · | 3
N#Cc1nc(COc2ccc(Br)cc2)oc1N1CCN(Cc2ccccc2)CC1 | 1 | 20 | -12 | 35* | 32* | -11
Cc1nc2c3ccccc3nc(SCC(=O)N3CC(C)CC(C)C3)n2n1 (configuration not stated) | 2 | 13 | 6 | 2 | 4 | -2
CCN(CC)S(=O)(=O)c1ccc(N2CCCC2)c(NS(=O)(=O)c2ccc(F)cc2)c1 | 9.8* | 0 | 1 | 8 | -1 | 7
Cc1ccc(NC(=S)NCCc2ccc(F)cc2)c(C)c1 | 2 | 40 | -3 | -3 | 3 | 3
Cc1c(N2C(=O)CSC2c2ccc([N+](=O)[O-])cc2)c(=O)n(-c2ccccc2)n1C (configuration not stated) | · | · | 11 | · | · | 4
COc1cc(NS(=O)(=O)c2ccc(N/C=C(\C#N)c3nc4cc(Cl)ccc4o3)cc2)nc(OC)n1 | 9.1* | -2 | -9 | 2 | 2 | -17
CSc1nsc(N/N=C/c2ccc3c(c2)OCO3)c1C#N | 8 | 9 | 11 | -3 | · | -1
OCCN1CCN(CC(O)COCCOc2ccc(Br)cc2)CC1 (configuration not stated) | 2 | -7 | 12 | 4 | 4 | 23
Cn1c(Cc2ccccc2)nnc1SCC(=O)c1ccc(Br)s1 | 2 | 63* | -7 | 2 | -2 | -18
Cc1nc(NC(=O)c2ccco2)sc1-c1csc(Nc2ccc(Cl)cc2Cl)n1 | 4 | 71* | 24 | 0 | -3 | -5
CCSc1nc(-c2ccc(OC)cc2)ccc1C#N | 8.7* | -25 | -43 | 13 | 5 | -14
COc1cc(-c2cn(S(=O)(=O)c3cccc4nsnc34)nc2N)cc(OC)c1OC | 0 | 32 | -26 | 23* | 18* | -9
CCCOP(=O)(OCCC)C(Nc1cccc(C(F)(F)F)c1)c1ccc(C)cc1 (configuration not stated) | 10* | 75* | 2 | 5 | 13 | 17
CC(C)(C)NC(=O)C(c1ccco1)N(C(=O)Cn1nnc(-c2ccc(F)cc2)n1)c1cccc(F)c1 (configuration not stated) | 9.2* | 48 | 4 | -5 | 3 | -5
Fc1ccc(-c2nnc(NC3=NCCCCC3)o2)cc1 | 4 | 6 | -5 | -5 | 4 | -6
O=C(CNC(=O)c1ccc(Br)o1)NCc1ccc2c(c1)OCO2 | 1 | 1 | -22 | 0 | 3 | -19
CC(CC(=O)Nc1ccc(C(N)=O)cc1)c1ccccc1 (configuration not stated) | 2 | 4 | 12 | 5 | 2 | 10
CCN(CC)c1nc(-c2ccc(Cl)cc2)cc(C(F)(F)F)c1C#N | 9.6* | -4 | 5 | -5 | 1 | -3
CCOCCCNC(=O)C(NC(=O)c1ccc(NC(C)=O)cc1)c1ccccc1 (configuration not stated) | 0 | 3 | -6 | -6 | -1 | -9
CC(C)N=c1scc(-c2ccco2)n1/N=C/c1ccc(O)c(O)c1 | -1 | 6 | 50 | -5 | -6 | 34*
CCOC(=O)CN(C)C(=O)CCc1nnc(-c2ccsc2)o1 | 0 | 59* | 4 | 6 | · | -3
CCOC(=O)Cc1nc(-c2ccccc2)n[nH]1 | 1 | -3 | -9 | 0 | · | -12
CCSc1nc2cc(OC)c(OC)cc2c(=O)n1CCc1ccccc1 | 8.6* | -7 | -1 | 3 | 6 | -5
COC(=O)CNC(=O)COC(=O)C(Cc1ccccc1)NC(=O)c1ccco1 (configuration not stated) | 1 | -9 | -4 | 4 | 2 | 1
SMILES | RAM network inh | WT yeast gro inh | NPY-Y1 PAM-ag | NPY-Y1 antag | NPY Y2 blocker | NPY2 pot ag
Oc1ccc(C2=NNC(=NCc3ccc4c(c3)OCO4)SC2)c(O)c1 | 0 | -1 | 0 | 5 | 4 | 0
CCNc1nc(Sc2ccc(C)cc2)cc(C(F)(F)F)n1 | -1 | 85* | 2 | 8 | 1 | -2
Cc1nn(-c2ccccc2)c(C)c1/C=N/NC(=O)CSc1nnc(SCc2ccc(Cl)cc2)s1 | 0 | -6 | 17 | -1 | 6 | 2
Cc1cc(N2CCC(C)CC2)nc(-n2nc(C)cc2C)n1 | 0 | 67* | 4 | 6 | 1 | -3
Cc1ccc(-c2nc(N)sc2-c2ccc(C)cc2)cc1 | -2 | 80* | 7 | -1 | · | 6
CCOc1ccccc1OCC(=O)Nc1ccc(S(=O)(=O)Nc2ncccn2)cc1 | 2 | -3 | 16 | 8 | 0 | 5
Cc1c(Cl)cccc1NC(=O)COC(=O)c1c2c(nc3ccccc13)CCN(Cc1ccccc1)C2 | -1 | 39 | -32 | 8 | 12 | -2
Cc1c(-c2cccc(Cl)c2)nc2ccccc2c1C(=O)OC/C(O)=C(\C#N)c1nc2ccccc2[nH]1 | 11* | -18 | 19 | 1 | · | 21
CCCCCC[n+]1c(-c2ccccc2)csc1Nc1ccccc1 | -1 | 69* | -3 | 0 | 8 | -2
COc1ccccc1-n1c(-c2ccccc2)c[nH]c1=S | 1 | 8 | 2 | -2 | · | 5
CN1C(=O)CC(N2CCN(C(=O)c3ccccc3)CC2)C1=O (configuration not stated) | 1 | -10 | 11 | 0 | 2 | 5
COc1ccc(Cn2nnnc2C(c2ccccc2Cl)N2CCN(C3CCCC3)CC2)cc1 (configuration not stated) | -1 | 24 | -7 | 28* | 20* | -3
CN1C(=O)/C(=C/c2cc(N=Nc3ccccc3)ccc2O)SC1=S | 5 | 96* | 7 | -6 | 4 | 3
CCOc1ccc(N/C(N)=N/c2nc(CSc3nnnn3-c3ccccc3)cc(=O)[nH]2)cc1 | · | · | -7 | · | · | -9
Cc1ccc(C(=O)Nn2cnnc2)cc1[N+](=O)[O-] | · | · | 8 | -1 | 18* | -15
CN(c1ccc(C(=O)N2CCN(Cc3ccc4c(c3)OCO4)CC2)cc1)S(=O)(=O)c1ccccc1 | 2 | 19 | 16 | -2 | 0 | 0
O=C(Oc1ccc(OC(=O)N2CCCCC2)cc1)N1CCCCC1 | 0 | 12 | 10 | -1 | · | 1
COc1ccc(/C=C/C(=O)NC(=S)Nc2ccc(S(=O)(=O)Nc3cc(OC)ncn3)cc2)cc1 | 8.7* | -4 | -9 | -1 | · | -12
Cc1ccccc1OCC(=O)Nc1cccc(C(=O)O)c1 | 0 | 12 | 10 | 2 | · | -23
CN(C)S(=O)(=O)c1ccc(C(=O)Nc2nnc(-c3ccc4c(c3)CCCC4)o2)cc1 | 2 | 68* | -1 | 3 | -2 | -9
